Rows were chosen to be rich in hits. Some 1.8% of all compounds tested hit in one or more screens of this group.
LEDGF integ inh: blocks HIV-1 LEDGF/p75-dependent DNA integration | TR-FRET IN-LEDGF/p75 DNA integration, Eu/Cy5 | AID 743269 | 370,000 tested, 0.64% active | inhibition, % at 3.7 µM;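 active = inhibition above the screen-wide mean plus 3 SD, cut at about 13% in these data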;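 note: signal is the Cy5 over europium emission ratio at 671 and 618 nm; 0% = plate median of compound wells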
HCV core dimer: HCV core protein dimerization inhibition; inhibition, % at 5 µM; 300,000 tested, 0.33% active; AID 1899; TR-FRET GST/Flag-core106 dimerization, 1536-well;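 active = inhibition above the mean of all tested compounds plus 3 SD, set per screening campaign, cut at about 45% in these data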
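assay system = GST-tagged and Flag-tagged HCV core protein residues 1-106 | controls = unlabelled core106 and no-GST-core106 wells | incubation = compound-protein-antibody incubation 4 h at 22.5 °C | probe or stimulus = Eu donor and XL665 acceptor anti-tag antibodies | read-out = % inhibition based on acceptor/donor emission ratio | signal = TR-FRET 671 and 617 nm emission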
UHRF1 binding: blocks human UHRF1 binding to methylated DNA; UHRF1 binding to methylated oligo, TR-FRET; inhibition, % at 4.4 µM; 370,000 tested, 0.75% active; in the data active = inhibition above about 21%;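 note: UHRF1 SRA domain binding a hemimethylated CpG hairpin DNA probe; 0% = median of test compound wells and 100% = reference inhibitor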
TDP2 absorb: blocks human TDP2 phosphodiesterase activity; AID 720702; 370,000 tested, 0.34% active; inhibition, % at 12.8 µM; recombinant TDP2, T5PNP hydrolysis, p-nitrophenol absorbance 415 nm;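 active = inhibition above the mean of all tested compounds plus 3 SD, set per campaign, cut at about 25% in these data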;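 note: 0% = DMSO with enzyme and 100% = buffer with substrate but no TDP2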
Target sequence (O95551 whole entry, looked up): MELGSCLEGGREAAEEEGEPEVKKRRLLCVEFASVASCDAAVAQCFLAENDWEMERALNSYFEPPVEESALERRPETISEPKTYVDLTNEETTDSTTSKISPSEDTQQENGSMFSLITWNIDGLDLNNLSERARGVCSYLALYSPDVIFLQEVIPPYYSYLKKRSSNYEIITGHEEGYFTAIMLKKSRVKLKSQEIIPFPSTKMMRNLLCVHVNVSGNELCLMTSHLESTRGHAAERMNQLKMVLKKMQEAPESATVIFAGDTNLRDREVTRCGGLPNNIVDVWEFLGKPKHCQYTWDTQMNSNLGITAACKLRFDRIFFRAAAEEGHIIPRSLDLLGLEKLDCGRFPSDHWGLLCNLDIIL
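Test system: Human TDP2 enzyme | Reagent: 5 mM T5PNP | Compound dosing: 12.8 µM single point, 1% DMSO | Incubation: Enzyme reaction with compound for 2 h at 37 °C | Technique: p-Nitrophenol epi absorbance | Read-out: % inhibition relative to enzyme-containing and enzyme-free wells | Benchmarks: High control without enzyme, low control DMSO plus TDP2 | Replicates: Singlicate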
MBD2 DNA inh: MBD2-methylated oligo binding inhibition | inhibition, % at 4.4 µM | Q9UBB5 | 370,000 tested, 0.31% active | TR-FRET, MBD2 binding to methylated oligonucleotide; in the data active = inhibition above about 13%
An asterisk follows results filed as active; nt = no result given.

SMILES	LEDGF integ inh	HCV core dimer	UHRF1 binding	TDP2 absorb	MBD2 DNA inh
O=C(/C=C\c1ccc2c(c1)OCO2)Nc1c2c(nn1-c1ccc(Cl)cc1)CSC2	5.5	46.7*	-0.1	4.4	-4.1
Cc1ccc2cc(CN(CC3CCCO3)S(=O)(=O)c3ccccc3)c3nnnn3c2c1 (configuration not stated)	-2.3	3.1	20.8*	-2.5	-6.4
Cc1noc(C)c1COC(=O)CCCc1c[nH]c2ccccc12	0.5	71.5*	-1.3	8.1	-2.2
COc1cccc(-n2c(C)c3c(OC)cccc(=O)c3c2C)c1	0.1	51.6*	-5.8	12.3	-0.9
Cc1[nH]n(-c2ccccc2)c(=O)c1C(C[N+](=O)[O-])c1ccc(Cl)cc1 (configuration not stated)	2.6	-3.9	-9.5	27.2*	-5.9
Cc1cc(N2CCN(C(=O)OC(C)(C)C)C[C@H]2C)ccc1N1CCS(=O)(=O)CC1	1.1	nt	0.6	-0.4	0.9
COC(=O)C[C@H]1CC[C@H]2[C@H](COc3ccc(NS(=O)(=O)c4cccc(OC)c4)cc3C(=O)N2C)O1	0.0	nt	-0.6	3.7	-3.3
Brc1cc(Br)c2nc(-c3cccs3)ccc2c1	-1.5	47.7*	10.2	-11.5	0.0
CCS(=O)(=O)c1ccc2oc(SCC(=O)Nc3ccc(OC)cc3OC)nc2c1	2.0	0.6	1.8	0.9	-0.5
COc1ccccc1C(=O)NCc1ccccc1	2.1	4.0	3.1	-2.4	-4.1
O=C(O)c1cccc(-n2cccc2/C=C2/NC(=O)N(c3cccc(Cl)c3)C2=O)c1	8.0	-4.7	27.4*	1.4	7.7
CC(C)(C)OC(=O)N1CCC[C@@H]1C(=O)N1CCC[C@H]1C(=O)NCc1ccccc1	0.7	nt	-1.2	-3.0	-1.0
Cc1cc(C)nc(OC(C(=O)O)C(OCC(C)C)(c2ccccc2)c2ccccc2)n1 (configuration not stated)	-9.1	10.9	-0.2	-7.4	0.2
COc1nc(N)c(S(=O)(=O)c2ccccc2)cc1C#N	-3.8	3.3	22.6*	-7.9	-0.5
CN(C)c1cccc(N(C)C)c1CNC(=O)NC(=O)c1c(F)cccc1F	-0.8	5.4	28.0*	-1.6	0.5
Cc1ccc2cc(C#N)c(NCc3ccccc3)nc2c1	-2.6	48.3*	2.4	-3.5	-2.3
Cc1ccc(-c2cc(C(=O)NC3=NCCS3)c3cc(Br)ccc3n2)o1	nt	51.4*	nt	nt	nt
COC(=O)[C@]12CCCCC=C1N(CCC1=CCCCC1)C(=O)[C@H](CC(=O)NCc1cccc3ccccc13)C2	-2.0	nt	20.7*	-4.1	5.8
CC(=O)NC(Cc1ccccc1C)C(=O)NC1CCN(c2c3c(nc4ncnn24)CCC3)CC1 (configuration not stated)	1.6	nt	39.2*	-8.0	-3.0
NC(=S)N/N=C/c1ccc(-c2ccc([N+](=O)[O-])cc2)o1	-4.3	49.9*	-1.9	-10.9	-5.6
CNC(=S)NNC(=O)c1ccccc1Br	3.3	-11.3	21.1*	-1.1	-2.5
CCN(CC1COc2ccccc2O1)S(=O)(=O)c1ccc(C)cc1 (configuration not stated)	3.8	4.8	25.6*	-10.9	8.6
N=c1c(C(=O)NCc2ccco2)cc2c(=O)n3ccccc3nc2n1CCc1ccccc1	3.5	52.4*	-12.6	-1.4	-3.8
O=C(O)CSc1cc(C(=O)c2cc(F)ccc2O)cn2c(=O)c3c(-c4ccccc4)csc3nc12	12.3	51.8*	0.9	-12.3	1.3
COc1ccc(NCC(=O)Nc2cccc(S(=O)(=O)N3CCCC3)c2)cc1Cl	4.6	nt	25.9*	-11.8	-2.2
SMILES	LEDGF integ inh	HCV core dimer	UHRF1 binding	TDP2 absorb	MBD2 DNA inh
Cc1ccccc1NC(=S)NC(=O)/C=C/c1ccco1	-2.2	1.7	2.1	-1.2	0.2
CCOc1ccc(NC(=O)C2CC(=O)N(CCc3ccccc3)C2)cc1OC (configuration not stated)	0.2	nt	23.7*	10.3	-0.7
C=CCOC(=O)C1=C(C)N=c2sc(=C3C(=O)N(CC(=O)O)c4ccccc43)c(=O)n2C1c1ccc(OC)cc1 (configuration not stated)	0.1	nt	-0.1	13.6	1.9
Cc1cc(C)c(NS(=O)(=O)c2ccc3c(c2)oc(=O)n3C)c(C)c1	-0.8	nt	39.4*	-0.6	-0.9
CCN(Cc1ccccc1)S(=O)(=O)c1c(C)n(C)c(=O)n(C)c1=O	0.8	0.1	-4.5	-0.9	-4.1
OCCNc1ncnc2c1ncn2[C@H]1CN(Cc2ccco2)C[C@@H](CO)O1	-0.7	nt	0.1	-1.8	2.0
CC1CCC2(CCC(=O)N2CCCO)CC1 (configuration not stated)	-0.8	nt	-0.4	1.0	2.4
CCOC(=O)c1cc(-c2cccs2)nn1CCC#N	0.0	-0.7	-1.0	5.1	-2.2
O=C(N/N=C/c1ccc(O)cc1O)c1ccc(CN2C(=O)c3cccc4cccc2c34)cc1	4.8	54.2*	6.2	-12.7	3.9
COc1ccc(NC(=O)c2cc3c(s2)CCC3)cc1S(=O)(=O)N1CCOCC1	4.3	94.1*	1.9	3.5	-0.6
COCC(=O)Nc1c(C(=O)Nc2ccc3c(c2)OCO3)oc2ccccc12	-0.4	-2.1	51.3*	-4.7	1.8
O=C1c2ccccc2C(=O)c2c1cccc2-n1nnc2ccccc21	0.4	5.6	0.5	0.3	-2.1
O=C(Nc1ccc2[nH]c3c(c2c1)CCCC3)c1ccco1	-3.8	47.5*	-0.4	-3.5	-2.2
Cc1cc(C(=O)COC(=O)c2cccc(O)c2)c(C)n1C1CC1	3.7	nt	27.3*	-6.4	0.6
N#Cc1ccc(-c2csc(NC3=NCCCCC3)n2)cc1	0.8	nt	39.4*	4.6	2.6
Cc1cccc(-c2cccc3c4c([nH]c23)[C@@H]2C[C@H](N(C)C(=S)Nc3ccc(C#N)cc3)[C@H]([C@H](C)O)CN2CC4)c1	2.7	nt	-0.7	-5.4	5.2
COc1ccc(N2CCN(C(=O)CN(c3ccc(OC)cc3)S(=O)(=O)c3ccccc3)CC2)cc1	5.6	2.7	30.7*	14.4	8.1
COc1cc(C=Nn2c(-c3ccccc3F)n[nH]c2=S)ccc1OCc1ccccc1	0.7	nt	0.4	11.6	0.9
O=C(NC1CCCCN(Cc2cccc(Cl)c2)C1=O)c1ccc(F)c(F)c1 (configuration not stated)	1.4	nt	-1.9	0.4	1.2
CC(COc1ccccc1)CN1CCC(C(O)(c2ccccc2)c2ccccc2)CC1 (configuration not stated)	-1.6	nt	-1.3	-4.5	3.2
COc1cccc(-c2cc3nc(NCCCN(C)C)n(C)c(=O)c3s2)c1	5.8	nt	2.0	-16.9	-4.4

Source: PubChem (The Scripps Research Institute Molecular Screening Center)
